In experiment [1] the target is Growth hormone secretagogue receptor type 1 (Homo sapiens, UniProt Q92847). As to the kind of experiment: Agonist activity at human GHS receptor expressed in H4 cells by FLIPR assay. In kind it is functional, cell-based.
For experiment [2], the system named is Rattus norvegicus. As to the kind of experiment: Stimulation of growth hormone release in rat at 0.17 umol/kg, iv relative to control. The format is functional. In short, it runs like this: (§1)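 Fasted male Wistar rats (200–250 g) were anesthetized with ketamine 30 mg/kg plus xylazine 10 mg/kg ip. They were dosed iv at 10 mL/kg in vehicle (10% ethanol, […] V/V), five rats per group. Aortic blood was drawn 15 min post-dose, and plasma rat GH was measured by radioimmunoassay. Results are given as % GH increase ± SEM versus vehicle control.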

In experiment [3] the test system is Rattus norvegicus. Kind of experiment: Stimulation of growth hormone release in rat at 0.017 umol/kg, iv relative to control. The format is functional. In short, it runs like this:
as §1

For experiment [4], the system named is Rattus norvegicus. As to the kind of experiment: Stimulation of growth hormone release in rat at 0.052 umol/kg, iv relative to control. In kind it is functional. An outline of the steps:
as §1

Bounds are passed on as bounds.

Growth hormone secretagogue receptor type 1, sequence (Q92847 whole entry): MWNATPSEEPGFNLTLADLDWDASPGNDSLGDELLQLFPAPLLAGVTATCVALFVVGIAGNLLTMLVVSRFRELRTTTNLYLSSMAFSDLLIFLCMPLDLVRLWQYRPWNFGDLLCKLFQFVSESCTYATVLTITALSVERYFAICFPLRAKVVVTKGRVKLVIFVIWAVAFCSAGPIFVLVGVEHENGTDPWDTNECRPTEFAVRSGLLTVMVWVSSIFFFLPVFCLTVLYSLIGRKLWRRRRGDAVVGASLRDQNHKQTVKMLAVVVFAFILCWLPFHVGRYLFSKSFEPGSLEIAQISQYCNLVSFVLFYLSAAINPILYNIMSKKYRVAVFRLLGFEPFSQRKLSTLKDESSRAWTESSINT

Regarding `CC(C)(N)C(=O)N[C@H](COCc1ccccc1)c1nnnn1CCCC(=O)NCCCc1ccccc1`, in experiment [1], the EC50 was 33 nM and the Intrinsic activity was > 85%.

Regarding `CC(C)(N)C(=O)N[C@H](COCc1ccccc1)c1nnnn1CCOc1cccc(C(=O)NCCCCO)c1`, in experiment [1], the EC50 came to 3 nM and the Intrinsic activity was > 85%.

Consider `CC(C)(N)C(=O)N[C@H](COCc1ccccc1)c1nnnn1CCOC(=O)NCCCCO`, for which the Intrinsic activity in experiment [1] was > 85%. In the experiment on Rattus norvegicus [2], this compound displayed an Activity of 264%.

As to `CC(C)(N)C(=O)N[C@H](COCc1ccccc1)c1nnnn1CCCC(=O)Nc1ccccc1`, in experiment [1], the midpoint of the response, the EC50, lay at 70 nM and the Intrinsic activity is > 85%.

Turning to `CC(C)(N)C(=O)N[C@H](COCc1ccccc1)c1nnnn1CCOc1cccc(C(=O)NCCO)c1`, in experiment [1], the EC50 stood at 8.4 nM and the Intrinsic activity was > 85%.

Take `CN(CCc1cccc(S(=O)(=O)CCO)c1)C(=O)CCCn1nnnc1[C@@H](COCc1ccccc1)NC(=O)C(C)(C)N`: in experiment [1], the EC50 was 2.9 nM and the Intrinsic activity was > 85%.

Regarding `CC(C)(N)C(=O)N[C@H](COCc1ccccc1)c1nnnn1CCNC(=O)CCCCO`, in experiment [1], the 50% effective concentration (EC50) worked out at 4.4 nM and the Intrinsic activity was > 85%. Besides, in the experiment with Rattus norvegicus [2], the Activity was 722%.

In the case of `CC(C)(N)C(=O)N[C@H](COCc1ccccc1)c1nnnn1CCCC(=O)N[C@H]1CC[C@H](O)CC1`, in experiment [1], the EC50 was found to be 521 nM and the Intrinsic activity is > 85%.

Take `CC(C)(N)C(=O)N[C@H](COCc1ccccc1)c1nnnn1CCCC(=O)NCCS(N)(=O)=O`: in experiment [1], a half-maximal effect (EC50) was put at 1.4 nM and the Intrinsic activity is > 85%. The compound also showed an Activity with Rattus norvegicus [2] of 408%.

On to `CC(C)(N)C(=O)N[C@H](COCc1ccccc1)c1nnnn1CCCC(=O)NCCOCCO`, for which, in experiment [1], the response was half-maximal at 0.7 nM (EC50) and the Intrinsic activity is > 85%.

For `CC(C)(N)C(=O)N[C@H](COCc1ccccc1)c1nnnn1CCCC(=O)NCCCCCCO`, in experiment [1], the midpoint of the response, the EC50, lay at 0.6 nM and the Intrinsic activity was > 85%. For the same compound, in the experiment on Rattus norvegicus [2], the Activity is on record as 522%.

Take `CC(C)(N)C(=O)N[C@H](COCc1ccccc1)c1nnnn1CCCC(=O)NCc1ccccc1`: in experiment [1], the EC50 was determined as 32 nM and the Intrinsic activity was > 85%.

Consider `CC(C)(N)C(=O)N[C@H](COCc1ccccc1)c1nnnn1CCCC(=O)NCCc1cccc(O)c1`, for which, in experiment [1], the 50% effective concentration (EC50) was 0.2 nM and the Intrinsic activity is > 85%. Besides, the Activity with Rattus norvegicus [2] is recorded as 606%.

With `CC(C)(N)C(=O)N[C@H](COCc1ccccc1)c1nnnn1CCCC(=O)NCCS(C)(=O)=O`, in experiment [1], the EC50 was found to be 4.1 nM and the Intrinsic activity was > 85%.

On to `CN(CCc1cccc(O)c1)C(=O)CCCn1nnnc1[C@@H](COCc1ccccc1)NC(=O)C(C)(C)N`, for which, in experiment [1], a half-maximal response (EC50) required 3.1 nM and the Intrinsic activity was > 85%.

On to `CC(C)(N)C(=O)N[C@H](COCc1ccccc1)c1nnnn1CCNC(=O)CCS(C)(=O)=O`, for which, in experiment [1], the EC50 was 14.7 nM and the Intrinsic activity was > 85%.

Take `CC(C)(N)C(=O)N[C@H](COCc1ccccc1)c1nnnn1CCCC(=O)NCCCCCO`: in experiment [1], a half-maximal effect (EC50) was put at 1.3 nM and the Intrinsic activity is > 85%.

Turning to `CCCCNC(=O)CCCn1nnnc1[C@@H](COCc1ccccc1)NC(=O)C(C)(C)N`, in experiment [1], the Intrinsic activity was > 85%.

In the case of `CC(C)(N)C(=O)N[C@H](COCc1ccccc1)c1nnnn1CCCC(=O)NCCSCCO`, in experiment [1], the EC50 came to 0.2 nM and the Intrinsic activity was > 85%.

With `CC(C)(N)C(=O)N[C@H](COCc1ccccc1)c1nnnn1CCCC(=O)NCCO`, in experiment [1], the EC50 was determined as 40 nM and the Intrinsic activity is > 85%.

In the case of `CC(C)(N)C(=O)N[C@H](COCc1ccccc1)c1nnnn1CCOc1ccccc1C(=O)NCCCCO`, in experiment [1], the half-maximal effective concentration (EC50) stood at 0.9 nM and the Intrinsic activity was > 85%.

For the compound `CC(C)(N)C(=O)N[C@H](COCc1ccccc1)c1nnnn1CCCC(=O)NCCCO`, in experiment [1], the EC50 is 27 nM and the Intrinsic activity was > 85%.

For the compound `CC(C)(N)C(=O)N[C@H](COCc1ccccc1)c1nnnn1CCCC(=O)NCCC(=O)O`, in experiment [1], a half-maximal response (EC50) required 204 nM and the Intrinsic activity was > 85%.

Consider `CC(C)(N)C(=O)N[C@H](COCc1ccccc1)c1nnnn1CCNC(=O)CCc1cccc(O)c1`, for which, in experiment [1], it took 0.64 nM to reach a half-maximal effect (EC50) and the Intrinsic activity is > 85%.

`CC(C)(N)C(=O)N[C@H](COCc1ccccc1)c1nnnn1CCCC(=O)NCCCCO`: in experiment [1], the EC50 is 1.8 nM and the Intrinsic activity was > 85%.

In the case of `CC(C)(N)C(=O)N[C@H](COCc1ccccc1)c1nnnn1CCCC(=O)NCCc1ccccc1`, in experiment [1], the EC50 turned out to be 23 nM and the Intrinsic activity was > 85%.

With `CC(C)(N)C(=O)N[C@H](COCc1ccccc1)c1nnnn1CCCC(=O)NCCc1cccc(S(=O)(=O)CCO)c1`, in experiment [1], the EC50 came to 105 nM and the Intrinsic activity was > 85%.

Turning to `CC(C)(N)C(=O)N[C@H](COCc1ccccc1)c1nnnn1CCCC(=O)NCCN1CCNC1=O`, in experiment [1], a half-maximal effect (EC50) was put at 3.3 nM and the Intrinsic activity is > 85%.

Consider `CCOC(=O)CCNC(=O)CCCn1nnnc1[C@@H](COCc1ccccc1)NC(=O)C(C)(C)N`, for which, in experiment [1], the midpoint of the response, the EC50, lay at 140 nM and the Intrinsic activity was > 85%.

As to `CC(C)(N)C(=O)N[C@H](COCc1ccccc1)c1nnnn1CCCC(=O)NCCC(N)=O`, in experiment [1], it took 7.6 nM to reach a half-maximal effect (EC50) and the Intrinsic activity was > 85%.

On to `CC(C)(N)C(=O)N[C@H](COCc1ccccc1)c1nnnn1CCOc1ccccc1C(=O)NCCO`, for which, in experiment [1], the EC50 is 11 nM and the Intrinsic activity is > 85%.

On to `CC(C)(N)C(=O)N[C@H](COCc1ccccc1)c1nnnn1CCCC(=O)NCCS(=O)(=O)CCO`, for which the results for the Activity in the experiment with Rattus norvegicus [3], in the experiment with Rattus norvegicus [4] and with Rattus norvegicus [2] were 398%, 956% and 1290%, respectively. The same compound had an EC50 in experiment [1] of 0.2 nM. Moreover, the Intrinsic activity in experiment [1] was > 85%.

As to `CC(C)(N)C(=O)N[C@H](COCc1ccccc1)c1nnnn1CCCC(=O)NCC(F)(F)F`, in experiment [1], a half-maximal response (EC50) required 26 nM and the Intrinsic activity is > 85%.

`CCCCCCCC(=O)OC[C@H](NC(=O)CNC(=O)[C@@H](N)CCCNC(=N)N)C(=O)N[C@@H](CO)C(=O)N[C@@H](Cc1ccccc1)C(=O)N[C@@H](CC(C)C)C(=O)N[C@@H](CO)C(=O)N1CCC[C@H]1C(=O)N[C@@H](CCC(=O)O)C(=O)N[C@@H](Cc1cnc[nH]1)C(=O)N[C@@H](CCC(N)=O)C(=O)N[C@@H](CCCCN)C(=O)N[C@@H](C)C(=O)N[C@@H](CCC(N)=O)C(=O)N[C@@H](CCC(N)=O)C(=O)N[C@@H](CCCNC(=N)N)C(=O)N[C@@H](CCCCN)C(=O)N[C@@H](CCC(=O)O)C(=O)N[C@@H](CO)C(=O)N[C@@H](CCCCN)C(=O)N[C@@H](CCCCN)C(=O)N1CCC[C@H]1C(=O)N1CCC[C@H]1C(=O)N[C@@H](C)C(=O)N[C@@H](CCCCN)C(=O)N[C@@H](CC(C)C)C(=O)N[C@@H](CCC(N)=O)C(=O)N1CCC[C@H]1C(=O)O`: the Intrinsic activity in experiment [1] was > 85%.

The values above are taken from ChEMBL document CHEMBL1144840, “Tetrazole based amides as growth hormone secretagogues” (Bioorg Med Chem Lett, 2008).
